# High-throughput results from PubChem BioAssay.
# The list is not random: actives were taken first. Their share in the collection is about 3.7%.
# hERG rescue – compounds protecting human hERG from proarrhythmic drug block. Q12809. CHO-hERG, FluxOR thallium flux, dofetilide IC70 present. AID 1511. activation (rescue from dofetilide block), less the hit threshold, % at 10 µM. 310,000 tested, 0.51% active;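 active = activation above the mean of controls blocked by dofetilide plus 5 SD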;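 also: thallium influx through hERG after potassium depolarization seen as dye fluorescence rise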
# KCNK9 inh – blocks the human KCNK9 two-pore domain potassium channel. Q9NPC2. HEK293 KCNK9, FluxOR thallium flux fluorescence; active compounds read low. B-score at 10 µM. 310,000 tested, 1.2% active;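 active = ratio B-score over 3 SD below the library mean, with starting fluorescence within 5 SD of its mean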;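 also: negative B-score means less thallium flux so channel inhibition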
# Kir21 inh – inhibitors of mouse Kir2.1 inward-rectifier potassium channel; P35561; HEK293-Kir2.1, FluxOR thallium flux fluorescence; active compounds read low; B-score at 10 µM; 310,000 tested, 0.85% active; AID 1672;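 active = fluorescence ratio B-score at or below minus 3 SD of library scores, with starting-brightness B-score within 2 SD, cut at about -4.2 in these data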;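 also: channel flux triggered by added potassium and thallium sulfate stimulus; B-score of peak minus minimum fluorescence over baseline after thallium stimulus; more negative B-score means stronger Kir2.1 block with less thallium influx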
# Target sequence (P35561 whole entry, looked up): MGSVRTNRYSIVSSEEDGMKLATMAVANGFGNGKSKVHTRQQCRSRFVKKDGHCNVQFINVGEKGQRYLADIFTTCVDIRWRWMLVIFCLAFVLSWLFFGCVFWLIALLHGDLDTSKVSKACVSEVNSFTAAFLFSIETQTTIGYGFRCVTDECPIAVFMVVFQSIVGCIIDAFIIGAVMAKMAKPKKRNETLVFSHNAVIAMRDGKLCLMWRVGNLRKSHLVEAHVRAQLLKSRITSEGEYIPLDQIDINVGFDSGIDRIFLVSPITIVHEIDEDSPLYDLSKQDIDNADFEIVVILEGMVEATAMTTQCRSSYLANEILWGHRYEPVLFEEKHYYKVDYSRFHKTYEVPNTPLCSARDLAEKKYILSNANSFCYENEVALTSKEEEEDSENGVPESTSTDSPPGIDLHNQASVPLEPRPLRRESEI
# KCNK3 block – human KCNK3 channel inhibition, primary screen | O14649 | CHO-KCNK3 thallium flux, FluxOR fluorescence; active compounds read low | B-score at 10 µM | 340,000 tested, 0.84% active | AID 602410;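 active = B-score under library mean minus 4 SD, starting fluorescence ratio at most library mean plus 5 SD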;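 also: more negative B-score means stronger inhibition of thallium flux through KCNK3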
# KCNQ1 pot – human KCNQ1 channel potentiation or activation; P51787; CHO-K1 KCNQ1, thallium flux FluxOR fluorescence; active compounds read high; B-score at 10 µM; 310,000 tested, 0.35% active; AID 2648;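 active = fluorescence ratio B-score, a plate-corrected score, at least three library SD, with initial intensity B-score within 5 SD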
#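 Material: CHO-K1 cells stably expressing KCNQ1. Medium: assay buffer for compound exposure, DMSO matched across wells. Reagent: K+/Tl+ depolarizing stimulus. Compound dosing: single-concentration screen. Times: 37 °C overnight plating, 90-min dark dye load, 20-min compound pretreatment. Technique: FluxOR Tl+ flux fluorescence.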
# KCNQ1 block – human KCNQ1 channel inhibition | P51787 | B-score at 10 µM | CHO-K1 KCNQ1, FluxOR thallium flux fluorescence; active compounds read high | 310,000 tested, 1.3% active;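 active = compounds whose thallium flux B-score, printed positive for inhibition, exceeds three library SD while starting fluorescence stays within three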;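 also: channel opened by potassium depolarization with thallium stimulus after 20 min compound exposure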
# An asterisk follows results filed as active; i = inactive; · = no result shown.
SMILES,hERG rescue,KCNK9 inh,Kir21 inh,KCNK3 block,KCNQ1 pot,KCNQ1 block
CC(C)c1ccc(/C=C/C(=O)NC(=S)Nc2ccc(CN3CCOCC3)cc2)cc1,-17.1,i,0.04,i,i,9*
O=C(Nc1ccccc1)c1nsnc1C(=O)Nc1ccccc1,-6.8,i,1.54,i,i,i
COc1ccc(C(=O)NC(=S)NNC(=O)c2ccc(C)cc2)cc1,-6.3,i,1.67,i,13*,i
C=CCc1cc(OC)ccc1OCCN1CC(C)OC(C)C1 (stereo not drawn),-3.5,i,1.32,i,i,i
COc1cc(C(C[N+](=O)[O-])c2c(-c3ccccc3)cc3ccccn23)cc(OC)c1OC (stereo not drawn),-4.1,-7.87*,1.21,i,i,i
CCOc1ccc(Cl)cc1CNCCCSc1nc(C)cc(C)n1,-7.4,i,-6.59*,i,i,i
Cc1ccc(/C=N/NC(=O)Cn2nnc(N)n2)o1,-8.3,i,-0.17,i,i,i
O=C(CC1CCC1)NC(c1ccccc1)c1ccccc1,-13.9,i,-0.25,i,i,i
CCOC(=O)CNC1CC(=O)N(c2cccc(Cl)c2)C1=O (stereo not drawn),5.3*,i,0.59,i,i,i
CC(=O)Nc1ccc(NC2=C(Cl)C(=O)c3ccccc3C2=O)cc1,-9.5,i,0.69,·,i,12*
Cc1ccc(SCCOCCN2CCc3ccccc3C2)cc1,-12.2,i,-4.62*,i,i,i
COc1ccccc1-c1nc2ccc(Cl)cc2c(=O)n1O,-0.9,i,0.02,i,i,i
CC(C)(C)c1ccccc1OCC(=O)Nc1ccccc1C(=O)NCc1cccnc1,-14.3,i,-5.95*,i,i,i
COC(=O)c1ccc(C(=O)OC)c(NC(=O)CCc2ccc(C)o2)c1,45.2*,i,1.28,i,i,i
Clc1ccc2c(c1)C(C1=NCCN1)c1ccccc1CS2 (stereo not drawn),-4.5,i,2.26,i,i,i
CC(C)CNC(=S)Nc1ccc(Oc2ccccc2)cc1,-6.2,i,-0.4,i,i,i
NC(=O)c1ccc2c(=O)c(O)c(-c3cc(Cl)c(N)c(Cl)c3)[nH]c2c1,-3.9,i,-1.46,i,i,i
CCc1nnc(NC(=O)CN2CCN(Cc3cccc(OC)c3)CC2)s1,-8.5,i,-0.11,i,i,i
O=S(=O)(c1ccccc1)c1cnc(-c2ccccc2)nc1N1CCCC1,-15.5,i,0.3,i,i,i
Cc1nnc(SCC(=O)NNC(=O)c2ccc(Cl)cc2)s1,-5.4,i,0.16,i,i,i
O=S(=O)(c1ccc(F)cc1)N1CCN=C1SCc1cccnc1,-9.4,i,-3.57,i,i,i
COc1ccc(CC(=O)NC2CCSc3ccccc32)c(OC)c1 (stereo not drawn),-10.2,i,-5.9*,i,i,i
CCOc1ccc(CCNC(=O)COC(=O)CCC(=O)c2cccs2)cc1OCC,-5.9,i,-5.34*,i,i,i
Cc1ccc(C)c(OCc2n[nH]c(=S)o2)c1,-11.4,i,0.11,i,i,i
CC(=O)c1ccc(OCc2cc(C(=O)N(C)CCOc3ccc(C)cc3)no2)cc1,-9.4,i,-1.28,i,i,i
SMILES,hERG rescue,KCNK9 inh,Kir21 inh,KCNK3 block,KCNQ1 pot,KCNQ1 block
CCC(=O)Nc1nnc(SCC(=O)NCC2CCCO2)s1 (stereo not drawn),-5.2,i,1.23,i,i,i
O=C1c2ccccc2C(Nc2ccc(-c3nc4ccccc4[nH]3)cc2)N1Cc1ccco1 (stereo not drawn),-13.1,i,0.48,-10.8*,i,i
CN(C(=O)c1cccc(NC(=O)Cc2cccc(NC(=O)C3CCCN(C(=O)CCc4ccccc4)C3)c2)c1)C1CCC1 (stereo not drawn),·,·,·,i,·,·
COc1ccc(NC(=O)c2ccc(Br)o2)cc1,-12.6,i,-1.63,i,i,i
Cc1ccc(NC(=O)CCS(=O)(=O)c2ccccc2)cc1S(=O)(=O)N1CCCCCC1,·,·,·,i,·,·
CC(C)C1Cc2c(sc3[nH]c(=S)n(Cc4ccccc4)c(=O)c23)CO1 (stereo not drawn),8.8*,i,-1,i,26*,i
Cc1[nH]n2c(=O)cc(C(C)(C)C)nc2c1-c1ccccc1,8.6*,i,-1.5,i,15*,i
O=C(NCC1CC1(Cl)Cl)Nc1ccc(Cl)c(Cl)c1 (stereo not drawn),-14.7,-8.42*,0.38,i,i,i
COc1cc(/C=N/Nc2nc(N3CCCC3)nc(N3CCCC3)n2)ccc1OCc1ccccc1F,10.9*,i,-1.04,i,i,i
Cc1cc(OCC(O)CN)ccc1Cl (stereo not drawn),-6.8,i,0.18,i,i,i
FC(F)(F)c1cccc(CN2CCC(c3cc(-c4cccs4)n[nH]3)CC2)c1,-17.7,i,-0.57,i,i,i
CC(NC(=O)c1cccc(S(=O)(=O)N2CCN(Cc3ccccc3)CC2)c1)c1ccc(Cl)cc1 (stereo not drawn),·,·,·,i,·,·
COc1ccccc1-c1nc2cc3ccccc3cc2nc1-c1ccccc1,-6.5,i,-0.68,i,i,9*
CCOC(=O)CSc1cc(CSc2ccccc2)nc(-c2ccccc2)n1,-7.9,-6.67*,1.47,i,i,i
CCOC(=O)c1c(-c2ccccc2)csc1NC(=O)CSc1nc(N)cc(N)n1,-12.3,i,-1.63,i,i,i
O=C(Oc1ccc(C(=S)N2CCOCC2)cc1)c1ccccc1[N+](=O)[O-],-5.8,i,-0.01,i,i,i
Cc1c(Cl)cccc1NC(=S)N1CCCN(Cc2ccccc2F)C1,-16.0,i,-1.35,i,i,i
CC(OC(=O)c1cc2c(ccc3ccccc32)oc1=O)c1nc2ccccc2s1 (stereo not drawn),-32.6,i,0.19,i,i,9*
COc1cccc(N2CCN(C3CCCC(C)C3)CC2)c1 (stereo not drawn),-6.8,i,0.13,i,i,i
Cc1ccccc1N1CCN(C2CCCN(C(=O)CCC3(C)CC3)C2)CC1 (stereo not drawn),-8.1,i,0.41,i,i,i
COC(=O)C(NC(=O)c1ccc(F)cc1)(Nc1ncc(S(=O)(=O)c2ccc([N+](=O)[O-])cc2)s1)C(F)(F)F (stereo not drawn),-20.9,i,1.49,i,i,7*
